Rpn11 inh – blocks the human proteasome subunit Rpn11. O00487. human 26S proteasome, Ub4-pepOG fluorescence polarization; 20S core pre-blocked with epoxomicin. inhibition, % at 20 µM. 0.59% of 360,000 active;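 active = inhibition at 20 µM, scaled to each plate's controls, above about 33%, limit read from the data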
CSN deneddyl inh – blocks human CSN-mediated cullin deneddylation | AID 651999 | inhibition, % at 12.5 µM | 0.38% of 360,000 active | Purified CSN, SCF-Nedd8-OG deneddylation, fluorescence polarization | Q92905;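 active = pattern-corrected inhibition above about 35%, with an unprinted fluorescence ratio check between 0.5 and 1.5, limit read from the data, passing the limit was not always enough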;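 also: 0% = enzyme with substrate and 100% = substrate without enzyme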
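Material: human Csn5 produced in HEK293T cells; Input: enzyme 0.24 nM; Reagent: SCFSkp2-Nedd8OG substrate at 10 nM final; Dosing: 12.5 µM compound; Incubation: 90 min reaction at room temperature; Detection: fluorescence polarization of the substrate; Evaluation: % inhibition of substrate cleavage by Csn5; Control set: substrate-only high control, full reaction low control.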
HNF4A DNA FP – change in binding of human HNF4 alpha to DNA | activity change, % at 10 µM | HNF4a-FITC DNA binding, fluorescence polarization, 1 h | 0.3% of 360,000 active | AID 1224865; in the data active = activity change above about 30%, passing the limit was not always enough
Target sequence (P41235 whole entry, looked up): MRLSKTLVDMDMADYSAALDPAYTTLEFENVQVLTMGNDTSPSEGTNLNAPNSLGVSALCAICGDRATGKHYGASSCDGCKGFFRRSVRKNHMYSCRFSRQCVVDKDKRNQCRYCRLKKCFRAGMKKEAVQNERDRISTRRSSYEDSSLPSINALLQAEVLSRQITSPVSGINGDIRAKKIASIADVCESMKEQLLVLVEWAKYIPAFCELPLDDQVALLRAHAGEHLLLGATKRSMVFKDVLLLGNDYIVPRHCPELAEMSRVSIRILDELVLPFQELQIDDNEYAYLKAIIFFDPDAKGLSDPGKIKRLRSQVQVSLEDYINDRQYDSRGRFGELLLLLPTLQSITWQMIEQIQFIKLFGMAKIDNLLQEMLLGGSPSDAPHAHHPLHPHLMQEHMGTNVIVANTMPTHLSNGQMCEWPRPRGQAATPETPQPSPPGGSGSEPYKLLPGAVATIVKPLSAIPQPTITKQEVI
aDG glyco act – alpha-DG glycosylation activation; Pro5-aDG cells, alpha-DG glycosylation AlphaScreen (IIH6); 0% Pro5, 100% B10-LARGE cell signal; activation, % at 10 µM; 0.22% of 360,000 active; AID 624168;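 active = activation of at least 8% versus controls, or a plate z-score of at least 8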;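 also: Pro5 are CHO cells carrying HIG-tagged alpha-DG that lacks glycosylation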
TPT1 inh – inhibitors of Candida albicans tRNA 2'-phosphotransferase TPT1. inhibition, % at 5 µM. AID 1962. 0.81% of 300,000 active. recombinant caTPT1, FP RNA substrate dephosphorylation;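 active = inhibition above the mean of all tested compounds plus 3 SD, set per screening campaign, cut at about 24% in these data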;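 also: plate controls were DMSO alone for no effect and ferristatin control at 100 nM for full effect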
Xi reactivation – activators of X-chromosome reactivation in mouse fibroblasts. XiGFP mouse fibroblasts, % GFP-positive cells imaging, 3 d; cells co-treated with 5-aza-dC sensitizer; scaled so ellipticine positive control = 100%. activation, % at 7.58 µM. 0.055% of 360,000 active;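 active = mean normalized replicate activation at least 10% and every replicate at or above 10%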;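 also: 0% = median of on-plate neutral control wells and 100% = ellipticine 6 µM median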
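Material: SV40-immortalized XiGFP fibroblast cells, line 68-5-11 | Buffer or medium: DMEM containing 5-aza-dC | Dosing: One concentration, pinned | Times: 3 d treatment, 15 min room-temperature fixation | Controls: Ellipticine 6 µM positive control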
* marks the source's active call; other numbers are inactive results; . = not tested or not shown. Most compounds without a hit are left out; they make up all but 1.3% or so of the library.

SMILES	Rpn11 inh	CSN deneddyl inh	HNF4A DNA FP	aDG glyco act	TPT1 inh	Xi reactivation
CNC[C@H]1Oc2c(NC(=O)NC3CCCCC3)cccc2C(=O)N([C@@H](C)CO)C[C@@H]1C	.	.	.	.	.	0
O=C(NC1CC1)c1cccc2c1C(=O)c1ccc(N3CCC(N4CCCCC4)CC3)cc1S2(=O)=O	.	43*	45	0	.	0
CC1Cc2ccccc2N1CC(=O)Nc1ccc(S(=O)(=O)N(C)C)cc1 (stereo unspecified)	3	-4	0	0	-1	0
Cc1nnsc1C(=O)N/N=C/c1ccccc1	-4	-4	-5	0	5	0
COc1ccccc1C(=O)Nc1ccc2c(c1)OC[C@@H](C)N(C(C)=O)C[C@@H](C)[C@@H](OC)CN(C)C2=O	.	.	.	.	.	0
C/C(=N\Nc1ccc([N+](=O)[O-])cc1)c1cccc(N)c1	24	3	12	0	13	.
COC(=O)Cn1c(C)c(/C=C/c2cc[n+](C)cc2)c2ccccc21	.	70*	128	0	.	1
COC(=O)C1C2CC3c4[nH]c5cc(OC)ccc5c4CCN3CC2CC(OC(=O)CC(C)=O)C1OC (stereo unspecified)	.	11	49*	0	.	4
CCCCNc1ccc2c3c(cccc13)C(=O)N(CCCC)C2=O	-133	-76	-110	2	.	123*
CCS(=O)(=O)Nc1ccc2c(c1)C(=O)N(C)C[C@@H](OC)[C@H](C)CN(CCC(F)(F)F)[C@@H](C)CO2	.	.	.	.	.	0
CCOC(=O)c1c(CSc2ccccc2)n(C)c2cc(Br)c(OCC(O)CNC(CO)(CO)CO)cc12 (stereo unspecified)	13	71*	3	0	1	0
O=C(O)CSc1nc2sc3c(c2c(=O)n1Cc1ccccc1)CCCCC3	-19	0	-5	0	1	0
O=C(CCN1C(=O)/C(=C/c2ccc(F)cc2)SC1=S)NNC(=O)c1ccncc1	0	-2	1	0	-1	0
S=c1[nH]nc(-c2ccc3ccccc3n2)o1	-4	113*	1	0	3	.
COc1ccccc1/C=C1\SC(=S)N(CCC(=O)Nc2ccc(C(=O)O)c(O)c2)C1=O	10	6	-6	0	0	0
CNC[C@@H]1Oc2ccc(NS(=O)(=O)c3ccc(OC)cc3)cc2CC(=O)N([C@@H](C)CO)C[C@H]1C	.	.	.	.	.	-1
CCCSc1nc(C)c(-c2csc(C(C#N)=C3CCCC3)n2)cc1C#N	30	45*	-13	0	7	.
CC(=O)N/C(=C\c1ccccc1)C(=O)OCC(=O)N(C)C1CCS(=O)(=O)C1 (stereo unspecified)	-1	2	2	0	.	0
CO[C@H]1CC[C@H]2CCOc3ccc(C#N)cc3C(=O)N(C)C[C@H](OC)[C@@H](C)C(=O)N(C)C[C@H]1O2	.	.	.	.	.	0
Cc1ccc(-n2nc3c(N4CCC(C(=O)N5CCCCCC5)CC4)nnc(C)c3c2C)cc1	14	3	5	1	8	.
O=C(C[C@@H]1CC[C@H]2[C@@H](COC[C@@H](O)CN2C(=O)Nc2ccc(Cl)c(Cl)c2)O1)NCc1ccccc1	.	.	.	.	.	0
CCNC(=O)C[C@H]1CC[C@H](NS(=O)(=O)c2ccc(C)cc2)[C@H](CO)O1	.	.	.	.	.	0
C=CCNC(=O)/C(C#N)=C/c1c(N2CCCCCC2)nc2ccccn2c1=O	2	57*	1	0	2	0
Cc1cccc(N2CCN(C(=O)Cn3sc4nc(C)cc(C)c4c3=O)CC2C)c1 (stereo unspecified)	4	7	5	0	25*	.
Clc1cc(Cl)c2nc(N3CCCC3)sc2c1	5	41*	-3	0	0	.
SMILES	Rpn11 inh	CSN deneddyl inh	HNF4A DNA FP	aDG glyco act	TPT1 inh	Xi reactivation
Cc1c(C(=O)NCc2ccc(Cl)c(Cl)c2)sc(=O)n1Cc1cccc(F)c1	3	-4	3	1	.	0
Cc1cccc2cc3c(N)c(C(=O)Nc4ccc(N5CCOCC5)cc4)sc3nc12	23	9	11	0	19	.
O=C1NC[C@H](CC2CCCCC2)N(CCc2cc(C(F)(F)F)cc(C(F)(F)F)c2)C1=O	.	48*	-2	0	.	1
COc1ccc(-c2cn3cc(C)ccc3n2)cc1Br	0	-1	9	94*	-1	0
Cc1cccc(CNc2ccc(S(=O)(=O)N3CCCCC3)cc2)c1	-3	62*	0	0	.	0
COc1cc(C(=O)NCCCc2nc3ccccc3n2Cc2cc(C)ccc2C)cc(OC)c1OC	4	0	37*	0	-7	0
C[C@@H]1CN([C@@H](C)CO)C(=O)Cc2cc(NC(=O)Nc3ccc4c(c3)OCO4)ccc2O[C@H]1CN(C)S(C)(=O)=O	.	.	.	.	.	0
C=CCn1c(SCC(=O)N(CC)C2CCS(=O)(=O)C2)nc2sc3c(c2c1=O)CCC3 (stereo unspecified)	-3	0	1	0	.	137*
N#CCCn1cc(/C=N/NC(N)=S)c(-c2ccccc2)n1	-3	107*	-3	2	1	0
O=C(NCC[C@H]1CC[C@H](NC(=O)C2CCC2)[C@@H](CO)O1)c1ccc(F)cc1	.	.	.	.	.	-1
CCCCCNC(=O)C(c1cccc2ccccc12)n1c(=O)c(-c2ccco2)nc2ccccc21 (stereo unspecified)	.	33	40*	0	.	0
CC(=O)c1csc(COc2ccccc2)n1	2	2	63*	0	-2	0
Cc1c(N=C2N=C(NC(=O)NC(C)(C)C)c3ccccc32)c(=O)n(-c2ccccc2)n1C	1	-1	3	0	2	0
C#CCOCCOCCOCCNc1nc(N2CCN(C(=O)CCCCCCCCCCNC(=O)[C@H]([C@@H](C)CC)n3cc(CCCCN=C(N)N)nn3)CC2)nc(N2CCN(C(=O)CCCCCCCCCCNC(=O)[C@H](CO)n3cc(CCCCCN)nn3)CC2)n1	75*	106*	146	-1	0	.
Cc1cc(C(=O)O)ccc1-n1c(C)cc(/C=C(/C#N)C(=O)Nc2ccccc2)c1C	-5	-7	0	0	-3	0
COc1ccc(-c2ccc(-c3noc(-c4ccccc4C)n3)c(OC)n2)cc1	20	3	11	0	8	.
O=C(Cc1ccncc1)Nc1ccc2c(c1)[C@H]1C[C@@H](CC(=O)N3CCCCC3)O[C@H](CO)[C@H]1O2	.	.	.	.	.	0
COc1ccc(Cl)cc1NC(=O)CN1c2ccccc2CC1C (stereo unspecified)	7	-1	33*	0	0	0
O=C(O)c1ccc(-n2c(-c3cc(-c4ccco4)[nH]n3)n[nH]c2=S)cc1	-15	42*	-18	-1	5	.

Source: PubChem BioAssay
